In brackets after ≈: the same amount, converted by molar mass.
What was measured:
[1] = Kinetic solubility of the compound in pION buffer at pH 7.4 measured after 18 hrs; type: physicochemical; details: read-out: Kinetic_solubility
[2] = target: T1, Diacylglycerol O-acyltransferase 1 (Mus musculus) (UniProt Q9Z2A7); assay: Inhibition of DGAT1 in mouse C2C12 cells at 300 nM using [14C] oleic acid as substrate measured after 20 mins by phosphorimaging method relative to control; type: cell-based
T1 sequence (whole entry): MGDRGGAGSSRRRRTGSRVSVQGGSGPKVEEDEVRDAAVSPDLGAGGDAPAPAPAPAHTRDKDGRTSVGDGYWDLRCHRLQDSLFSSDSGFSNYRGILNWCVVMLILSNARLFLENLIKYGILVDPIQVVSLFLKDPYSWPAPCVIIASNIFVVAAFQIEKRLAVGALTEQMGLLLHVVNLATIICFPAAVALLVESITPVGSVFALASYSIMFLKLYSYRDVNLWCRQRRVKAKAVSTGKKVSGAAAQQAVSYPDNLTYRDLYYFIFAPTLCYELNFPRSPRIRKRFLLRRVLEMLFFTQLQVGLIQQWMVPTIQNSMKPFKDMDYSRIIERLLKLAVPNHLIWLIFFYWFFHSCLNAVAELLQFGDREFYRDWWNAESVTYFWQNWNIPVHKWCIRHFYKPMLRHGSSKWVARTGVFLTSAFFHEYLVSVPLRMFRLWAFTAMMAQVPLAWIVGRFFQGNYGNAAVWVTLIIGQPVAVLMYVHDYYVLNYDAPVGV

[3] = test system: Mus musculus; assay: In vivo inhibition of DGAT1 in corn oil-induced Swiss albino mouse hypertriglyceridemia model assessed as reduction in plasma triglyceride level at 0.3 mg/kg, po pretreated for 30 mins followed by coil oil challenge measured after 2.5 hrs relative to control; type: functional
Procedure, shortened: (§1)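 Male Swiss Albino mice were fasted overnight, then dosed orally at 0.03, 0.1, 0.3, 1, 3 or 10 mg/kg. Thirty minutes later they received an oral corn oil bolus of 5 mL/kg.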

[4] = test system: Salmonella typhimurium; assay: Mutagenicity in Salmonella typhimurium TA1537 in absence of S9 fraction by Ames test; type: toxicity, organism-based; details: salmonella enterica subsp. enterica serovar typhimurium
[5] = test system: Salmonella typhimurium; assay: Mutagenicity in Salmonella typhimurium TA100 in absence of S9 fraction by Ames test; type: toxicity, organism-based; details: salmonella enterica subsp. enterica serovar typhimurium
[6] = test system: Salmonella typhimurium; assay: Mutagenicity in Salmonella typhimurium TA1535 in absence of S9 fraction by Ames test; type: toxicity, organism-based; details: salmonella enterica subsp. enterica serovar typhimurium
[7] = test system: Escherichia coli; assay: Mutagenicity in Escherichia coli WP2uvrA in absence of S9 fraction by Ames test; type: toxicity, organism-based
[8] = test system: Salmonella typhimurium; assay: Mutagenicity in Salmonella typhimurium TA100 in presence of S9 fraction by Ames test; type: toxicity, organism-based; details: salmonella enterica subsp. enterica serovar typhimurium
[9] = test system: Salmonella typhimurium; assay: Mutagenicity in Salmonella typhimurium TA1537 in presence of S9 fraction by Ames test; type: toxicity, organism-based; details: salmonella enterica subsp. enterica serovar typhimurium
[10] = test system: Salmonella typhimurium; assay: Mutagenicity in Salmonella typhimurium TA98 in presence of S9 fraction by Ames test; type: toxicity, organism-based; details: salmonella enterica subsp. enterica serovar typhimurium
[11] = test system: Salmonella typhimurium; assay: Mutagenicity in Salmonella typhimurium TA98 in absence of S9 fraction by Ames test; type: toxicity, organism-based; details: salmonella enterica subsp. enterica serovar typhimurium
[12] = test system: Escherichia coli; assay: Mutagenicity in Escherichia coli WP2uvrA in presence of S9 fraction by Ames test; type: toxicity, organism-based
[13] = test system: Salmonella typhimurium; assay: Mutagenicity in Salmonella typhimurium TA1535 in presence of S9 fraction by Ames test; type: toxicity, organism-based; details: salmonella enterica subsp. enterica serovar typhimurium
[14] = target: Diacylglycerol O-acyltransferase 1 (Homo sapiens) (UniProt O75907); assay: Inhibition of recombinant human DGAT1 expressed in baculovirus infected Sf9 insect microsomal membranes at 10 uM using C10-DAG and C10-CoA as substrate pretreated for 15 mins followed by substrate addition measured after 60 mins by CPM dye based fluorescence assay relative to control
[15] = Oral bioavailability in Sprague-Dawley rat at 2 mg/kg; type: ADME, organism-based; details: in vivo
Procedure, shortened: (§2)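 Male animals, n = 3 per species: C57BL/6J mouse at 2.2 mg/kg IV and 2.7 mg/kg PO; Sprague–Dawley rat at 1 mg/kg IV and 2 mg/kg PO; Beagle dog at 1.8 mg/kg IV and 5.3 mg/kg PO. Plasma clearance, Vss, IV half-life and oral %F were derived from the plasma profiles.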

[16] = species on record: Mus musculus; assay: animal or person; details: Swiss, po
[17] = Half life in Sprague-Dawley rat at 1 mg/kg, iv; type: ADME, organism-based; details: in vivo; procedure, shortened: as §2
[18] = test system: Mus musculus; assay: In vivo inhibition of DGAT1 in corn oil-induced Swiss albino mouse hypertriglyceridemia model assessed as reduction in plasma triglyceride level at 0.03 mg/kg, po pretreated for 30 mins followed by coil oil challenge measured after 2.5 hrs relative to control; type: functional; procedure, shortened: as §1
[19] = Plasma clearance in Beagle dog at 1.8 mg/kg, iv or 5.3 mg/kg, po; type: ADME, organism-based, Canis lupus familiaris; procedure, shortened: as §2
[20] = Volume of distribution at steady state in Sprague-Dawley rat at 1 mg/kg, iv or 2 mg/kg, po; type: ADME, organism-based; details: in vivo, read-out: Vdss
Procedure, shortened: (§3)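 Male animals, n = 3 per species. Each was given a single intravenous dose and a separate oral dose, at the species-specific levels in the line. Plasma clearance, steady-state volume of distribution, IV half-life and oral bioavailability were derived from these studies.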

[21] = test system: Mus musculus; assay: In vivo inhibition of DGAT1 in corn oil-induced Swiss albino mouse hypertriglyceridemia model assessed as reduction in plasma triglyceride level at 1 mg/kg, po pretreated for 30 mins followed by coil oil challenge measured after 2.5 hrs relative to control; type: functional; procedure, shortened: as §1
[22] = Volume of distribution at steady state in Beagle dog at 1.8 mg/kg, iv or 5.3 mg/kg, po; type: ADME, organism-based, Canis lupus familiaris; details: in vivo, read-out: Vdss; procedure, shortened: as §3
[23] = test system: Mus musculus; assay: In vivo inhibition of DGAT1 in corn oil-induced Swiss albino mouse hypertriglyceridemia model assessed as reduction in plasma triglyceride level at 0.1 mg/kg, po pretreated for 30 mins followed by coil oil challenge measured after 2.5 hrs relative to control; type: functional; procedure, shortened: as §1
[24] = Oral bioavailability in Beagle dog at 5.3 mg/kg; type: ADME, organism-based, Canis lupus familiaris; details: in vivo; procedure, shortened: as §2
[25] = Volume of distribution at steady state in C57BL/6J mouse at 2.2 mg/kg, iv or 2.7 mg/kg, po; type: ADME, organism-based; details: in vivo, read-out: Vdss; procedure, shortened: as §3
[26] = Half life in C57BL/6J mouse at 2.2 mg/kg, iv; type: ADME, organism-based; details: in vivo; procedure, shortened: as §2
[27] = Plasma clearance in C57BL/6J mouse at 2.2 mg/kg, iv or 2.7 mg/kg, po; type: ADME, organism-based; procedure, shortened: as §2
[28] = test system: Mus musculus; assay: In vivo inhibition of DGAT1 in corn oil-induced Swiss albino mouse hypertriglyceridemia model assessed as reduction in plasma triglyceride level at 3 mg/kg, po pretreated for 30 mins followed by coil oil challenge measured after 2.5 hrs relative to control; type: functional; procedure, shortened: as §1
[29] = Half life in Beagle dog at 1.8 mg/kg, iv; type: ADME, organism-based, Canis lupus familiaris; details: in vivo; procedure, shortened: as §2
[30] = test system: Mus musculus; assay: In vivo inhibition of DGAT1 in corn oil-induced Swiss albino mouse hypertriglyceridemia model assessed as reduction in plasma triglyceride level at 10 mg/kg, po pretreated for 30 mins followed by coil oil challenge measured after 2.5 hrs relative to control; type: functional; procedure, shortened: as §1
[31] = Oral bioavailability in C57BL/6J mouse at 2.7 mg/kg; type: ADME, organism-based; details: in vivo; procedure, shortened: as §2
[32] = Plasma clearance in Sprague-Dawley rat at 1 mg/kg, iv or 2 mg/kg, po; type: ADME, organism-based; procedure, shortened: as §2

Chain of Diacylglycerol O-acyltransferase 1 (Homo sapiens) (O75907 whole entry): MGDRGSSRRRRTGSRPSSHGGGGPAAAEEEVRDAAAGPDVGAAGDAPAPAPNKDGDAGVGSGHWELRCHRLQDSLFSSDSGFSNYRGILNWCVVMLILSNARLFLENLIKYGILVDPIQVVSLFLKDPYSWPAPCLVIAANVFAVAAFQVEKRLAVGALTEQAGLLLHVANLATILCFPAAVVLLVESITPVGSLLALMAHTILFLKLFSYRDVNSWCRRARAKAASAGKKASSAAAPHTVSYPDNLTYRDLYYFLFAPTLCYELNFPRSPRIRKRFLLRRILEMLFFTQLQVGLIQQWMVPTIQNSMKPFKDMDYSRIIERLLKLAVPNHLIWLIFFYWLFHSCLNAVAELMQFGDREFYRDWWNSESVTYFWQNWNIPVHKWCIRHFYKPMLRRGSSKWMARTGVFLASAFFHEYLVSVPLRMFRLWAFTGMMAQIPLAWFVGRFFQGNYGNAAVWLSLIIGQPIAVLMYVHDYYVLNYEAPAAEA

Work on `CCC1(CC(=O)O)CCc2cc(-c3ccc(NC(=O)Nc4ccc(Cl)cc4)cc3)ccc2C1=O` (racemic) yielded a solubility kinetic at 18 h [1] of 100 µg/mL (≈ 210 µM) and an inhibition [2] of 72%.
Compound `Nc1ncnc2c1C(=O)N(c1ccc([C@H]3CC[C@H](CC(=O)O)CC3)cc1)CCO2` [PF-04620110] has an inhibition in vivo at 0.3 mg/kg [3] of 94%.
Compound `CCC1(CC(=O)O)CCc2cc(-c3ccc(NC(=O)Nc4ccc(C)cc4)cc3)ccc2C1=O` (configuration not stated) has a solubility kinetic at 18 h [1] of 36 µg/mL (≈ 78.9 µM).
`CCC1(CC(=O)O)CCc2cc(-c3ccc(NC(=O)Nc4cccc(OC)c4)cc3)ccc2C1=O` (configuration not stated) gave a solubility kinetic at 18 h [1] of 6 µg/mL (≈ 12.7 µM).
`O=C(O)CC1(CC(F)(F)F)CCc2cc(-c3ccc(NC(=O)Nc4ccccc4)cc3)ccc2C1=O` (configuration not stated) showed a solubility kinetic at 18 h [1] of 30 µg/mL (≈ 60.4 µM).
With `CC1(CC(=O)O)CCc2cc(-c3ccc(NC(=O)Nc4ccccc4)cc3)ccc2C1=O` (configuration not stated) the solubility kinetic at 18 h [1] was 54 µg/mL (≈ 126 µM).
`CCC1(CC(=O)O)CCc2cc(-c3ccc(NC(=O)Nc4cccc(C(F)(F)F)c4)cc3)ccc2C1=O` (racemic) gave a solubility kinetic at 18 h [1] of 39 µg/mL (≈ 76.4 µM) and an inhibition [2] of 62%.
`COc1cccc(NC(=O)Nc2ccc(-c3ccc4c(c3)CCC(C)(CC(=O)O)C4=O)cc2)c1` (configuration not stated) showed a solubility kinetic at 18 h [1] of 40 µg/mL (≈ 87.2 µM).
Work on `CCC1(CC(=O)O)CCc2cc(-c3ccc(NC(=O)Nc4cccc(C)c4)cc3)ccc2C1=O` (configuration not stated) yielded a solubility kinetic at 18 h [1] of 6 µg/mL (≈ 13.1 µM).
In the case of `CC[C@@]1(CC(=O)O)CCc2cc(-c3ccc(NC(=O)Nc4ccc(Cl)cc4)cc3)ccc2C1=O`, the solubility kinetic at 18 h [1] was 5 µg/mL (≈ 10.5 µM) and the inhibition [2] was 83%.
`CCC1(CC(=O)O)CCc2cc(-c3ccc(NC(=O)Nc4cccc(Cl)c4)cc3)ccc2C1=O` (configuration not stated) showed a solubility kinetic at 18 h [1] of 101 µg/mL (≈ 212 µM).
In the case of `CCC1(CC(=O)O)CCc2cc(-c3ccc(N)cc3)ccc2C1=O` (configuration not stated), the Activity [4] was “Toxic”, the Activity [5] was “Toxic” and the Activity [6] was “Toxic”. For the same compound, the Activity [7] was “Toxic”, the Activity [8] was “Toxic” and the Activity [9] was “Toxic”. For the same compound, the Activity [10] was “Toxic”, the Activity [11] was “Toxic” and the Activity [12] was “Toxic”. For the same compound, the Activity [13] was “Toxic”.
`O=C(O)CC1(F)CCc2cc(-c3ccc(NC(=O)Nc4ccccc4)cc3)ccc2C1=O` (configuration not stated) gave a solubility kinetic at 18 h [1] of 31 µg/mL (≈ 71.7 µM) and an inhibition [14] of 84%.
For `CC[C@@]1(CC(=O)O)CCc2cc(-c3ccc(NC(=O)Nc4cccc(C(F)(F)F)c4)cc3)ccc2C1=O`, the bioavailability [15] was 87%, the ED50 [16] was 0.23 mg/kg and the Activity [4] was “Non-Toxic”. For the same compound, the half-life [17] was 234 min, the inhibition in vivo at 0.03 mg/kg [18] was 19% and the Activity [5] was “Non-Toxic”. It also gave a solubility kinetic at 18 h [1] of 78 µg/mL (≈ 153 µM), an inhibition [2] of 75% and a clearance [19] of 4.6 mL/min/kg. For the same compound, the Vd [20] was 1 L/kg, the inhibition in vivo at 0.3 mg/kg [3] was 60% and the Activity [6] was “Non-Toxic”. The Activity [7] was “Non-Toxic”, the inhibition in vivo at 1 mg/kg [21] was 71% and the Activity [8] was “Non-Toxic”. For the same compound, the Vd [22] was 0.6 L/kg, the inhibition in vivo at 0.1 mg/kg [23] was 33% and the bioavailability [24] was 149%. The Activity [9] was “Non-Toxic”, the Vd [25] was 2.4 L/kg and the Activity [10] was “Non-Toxic”. For the same compound, the half-life [26] was 156 min, the clearance [27] was 42.3 mL/min/kg and the inhibition in vivo at 3 mg/kg [28] was 91%. The half-life [29] was 276 min, the inhibition in vivo at 10 mg/kg [30] was 99% and the Activity [11] was “Non-Toxic”. For the same compound, the bioavailability [31] was 54%, the Activity [12] was “Non-Toxic” and the Activity [13] was “Non-Toxic”. The clearance [32] was 6.3 mL/min/kg.

— ChEMBL document CHEMBL4138301, “Discovery of Tetralones as Potent and Selective Inhibitors of Acyl-CoA:Diacylglycerol Acyltransferase 1” (ACS Med Chem Lett, 2018)
